This note sets out measurements from ChEMBL document CHEMBL3867462, “Synthesis and in vitro antikinetoplastid activity of polyamine-hydroxybenzotriazole conjugates” (Bioorg Med Chem, 2017).

Some results are limits rather than exact numbers.

Series [1] concerns Trypanosoma brucei gambiense. Briefly: Antitrypanosomal against bloostream forms of Trypanosoma brucei gambiense FeoITMAP/1893 trypomastigotes after 72 hrs in the dark by resazurin assay. The series is classed as functional. The following applies: FeoITMAP/1893, 72 h. In short, it runs like this:
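Bloodstream trypanosomes were seeded at 4×10⁴/mL with compound dilutions in supplemented medium containing NaHCO3, hypoxanthine, bathocuproine, thymidine and 2-mercaptoethanol. Incubation was 72 h.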
In general terms: The colour change of resazurin is a common sign of viable cells or microbes.

Series [2] concerns Leishmania donovani. In words: Antileishmanial against of Leishmania donovani LV9 intramacrophage amastigotes infected in mouse RAW 264.7 cells after 48 hrs by SYBR1 green-based qPCR analysis. It counts as functional, cell-based. The settings on record: LV9, RAW264.7, 48 h. A general note: Real-time PCR tracks product formation cycle by cycle.
The test system of series [3] is Leishmania donovani. In words: Antileishmanial against of Leishmania donovani LV9 axenic amastigotes after 72 hrs by SYBR1 green-based qPCR analysis. It counts as functional. The following applies: LV9, 72 h. In short, it runs like this: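 Axenic amastigotes were grown at 37 °C under 5% CO2, in medium at pH 5.5 containing glucose, glutamine, trypticase peptone, haemin and 20% FBS. Parasite load was read by SYBR green I fluorescence in a qPCR instrument and converted against a standard range of known parasite densities.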

Series [4] can be described thus: Cytotoxicity against mouse RAW264.7 cells assessed as cell growth inhibition after 72 hrs by Alamar blue dye-based assay. The series is classed as toxicity. In short, it runs like this:
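RAW 264.7 cells in DMEM with 10% heat-inactivated FBS were seeded at 5×10³ cells/well and incubated 24 h at 37 °C, 5% CO2. The medium was then replaced with fresh DMEM containing compound.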

A short description of series [5]: Selectivity index, ratio of CC50 for mouse RAW 264.7 cells to IC50 for Leishmania donovani LV9 axenic amastigotes. The series is classed as functional. In short, it runs like this: (§1)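 Selectivity index is the CC50 on RAW 264.7 cells divided by the IC50 on the parasite.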
The nature of series [6]: Selectivity index, ratio of CC50 for mouse RAW 264.7 cells to IC50 for Trypanosoma brucei gambiense FeoITMAP/1893 trypomastigotes. The series is classed as functional. In short, it runs like this: as §1
Series [7] can be described thus: Selectivity index, ratio of CC50 for mouse RAW 264.7 cells to IC50 for Leishmania donovani LV9 intramacrophage amastigotes infected in mouse RAW 264.7 cells. The series is classed as functional. In short, it runs like this: as §1
Series [8] can be described thus: Mixed-type inhibition of Trypanosoma brucei TryR assessed as enzyme-substrate-inhibitor complex using TS2 as substrate in presence of NADPH by Lineweaver-Burk plot analysis. In short, it runs like this:
(§2)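 Recombinant T. brucei TryR activity was followed as NADPH consumption at 340 nm with TS2 concentration varied, at 0, 10 and 40 µM inhibitor. Inhibition type and inhibitor constant were derived from Lineweaver–Burk plots.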

A further series concerns Trypanosoma brucei. In words: Inhibition of Trypanosoma brucei TryR using TS2 as substrate at 40 uM in presence of NADPH by spectrophotometric analysis. In short, it runs like this: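 Recombinant T. brucei TryR was screened with inhibitor at 40 µM in assay buffer containing 5% DMSO, at 40 or 100 µM TS2. Activity was followed as NADPH consumption at 340 nm and reported as percent inhibition against DMSO-matched controls.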

A short description of series [9]: Mixed-type inhibition of Trypanosoma brucei TryR assessed as enzyme-inhibitor complex using TS2 as substrate in presence of NADPH by Lineweaver-Burk plot analysis. In short, it runs like this:
as §2

For orientation: IC50 means the concentration that inhibits the measured activity by half. As usually defined, the CC50 is the concentration at which the toxic effect on the cells reaches its halfway point. `Cl.Cl.Cl.NCCCNCCCCNCCCNC(=O)COn1nnc2ccccc21`: the results for the half-inhibitory concentration (IC50) (in [1]; in the series on Leishmania donovani [2]; in the series on Leishmania donovani [3]) were 13.8 µM, 38.6 µM and 10.9 µM, respectively. Further, the 50% cytotoxic concentration (CC50) at 72 h in series [4] was above 100 µM. The figures for the “Ratio CC50/IC50” value in series [5], in series [6] and in series [7] were 9, 7 and 3, respectively.
As for `CC(C)(C)OC(=O)NCCCCNC(=O)COn1nnc2ccccc21`, the half-maximal inhibitory concentration (IC50) (in series [1]; in the series on Leishmania donovani [2]; with Leishmania donovani [3]) was above 100 µM each time. Moreover, the cytotoxic concentration (CC50) at 72 h in series [4] was above 100 µM.
Take `Cl.Cl.NCCCCN(CCCN)C(=O)COn1nnc2ccccc21`: the values for the IC50 (in series [1]; in the series with Leishmania donovani [2]; in the series with Leishmania donovani [3]) were 25.3 µM, 23.4 µM and above 100 µM, respectively. Moreover, the half-maximal cytotoxic concentration (CC50) at 72 h in series [4] is above 100 µM. The “Ratio CC50/IC50” value in series [6] and in series [7] was 4 throughout.
Regarding `NCCCCNCCCN` [SPERMIDINE], the IC50 was 3.3 µM in series [1], above 100 µM with Leishmania donovani [2] and 8.3 µM in the series on Leishmania donovani [3]. Moreover, the CC50 at 72 h in series [4] is above 100 µM. For the same compound, the results for the “Ratio CC50/IC50” value in series [5] and in [6] were 12 and 29, respectively.
For the compound `CCCCCCCCCCCCCCCCOP(=O)([O-])OCC[N+](C)(C)C` [MILTEFOSINE], the IC50 in the series on Leishmania donovani [2] is 1.5 µM; in the series with Leishmania donovani [3] it was 1.9 µM. Also, the half-maximal cytotoxic concentration (CC50) at 72 h in series [4] is above 100 µM.
In the case of `CC(C)(C)OC(=O)NCCCNC(=O)COn1nnc2ccccc21`, the half-maximal inhibitory concentration (IC50) in series [1] was 28.8 µM; in the series on Leishmania donovani [2], 56.7 µM; in the series with Leishmania donovani [3], above 100 µM. In [4], the CC50 at 72 h is above 100 µM. Moreover, the “Ratio CC50/IC50” value in [6] is given as 3; in series [7] it was 2.
For the compound `CC(C)(C)OC(=O)NCCCCN(CCCNC(=O)COn1nnc2ccccc21)C(=O)OC(C)(C)C`, the 50% inhibitory concentration (IC50) in [1] amounted to 1.2 µM; in the series with Leishmania donovani [2], 67.8 µM; in the series with Leishmania donovani [3], 60.5 µM. The CC50 at 72 h in series [4] is above 100 µM. In addition, the “Ratio CC50/IC50” value in series [5] is listed as 1.6; in series [6], 85; in series [7] it was 1.
Turning to `CC(C)(C)OC(=O)NCCCN(CCCCNC(=O)COn1nnc2ccccc21)C(=O)OC(C)(C)C`, the results for the IC50 (in series [1]; in the series with Leishmania donovani [2]; with Leishmania donovani [3]) were 2 µM, 41.4 µM and above 100 µM, respectively. Also, the CC50 at 72 h in [4] was above 100 µM. Further, the “Ratio CC50/IC50” value in series [6] was found to be 50; in series [7] it was 2.
For orientation: Ki means the dissociation constant of the complex between target and ligand, obtained from inhibition or displacement. As usually defined, the inhibition is the percentage by which the read-out fell short of the control. `Cl.Cl.NCCCCNCCCNC(=O)COn1nnc2ccccc21`: the concentration for half-maximal inhibition (IC50) is 72 µM in [1], above 100 µM in the series with Leishmania donovani [2] and above 100 µM with Leishmania donovani [3]. Besides, the inhibition constant Ki in series [8] turned out to be 16.8 µM; in [9], 6.7 µM. Further, the inhibition with Trypanosoma brucei stood at 80%. For the same compound, in series [4], the half-maximal cytotoxic concentration (CC50) at 72 h was above 100 µM. For the same compound, the figures for the “Ratio CC50/IC50” value in [5] and in series [6] were 1.5 and 1, respectively.
For `O=C(O)COn1nnc2ccccc21`, the IC50 (in series [1]; in the series with Leishmania donovani [2]; in the series on Leishmania donovani [3]) was above 100 µM throughout. Also, in series [4], the CC50 at 72 h was above 100 µM.
Turning to `CC(C)(C)OC(=O)NCCCN(CCCCN(CCCNC(=O)COn1nnc2ccccc21)C(=O)OC(C)(C)C)C(=O)OC(C)(C)C`, the half-maximal inhibitory concentration (IC50) in [1] was 3.5 µM; with Leishmania donovani [2] it was 34.7 µM; in the series with Leishmania donovani [3], 27 µM. Moreover, the CC50 at 72 h in series [4] was 37.4 µM. Moreover, the “Ratio CC50/IC50” value in series [5] was determined as 1.4; in series [6], 10; in [7], 1.
`CC(C)(C)OC(=O)NCCCCN(CCCNC(=O)OC(C)(C)C)C(=O)COn1nnc2ccccc21`: the IC50 in [1] was determined as 3.2 µM; in the series on Leishmania donovani [2], 3.1 µM; in the series on Leishmania donovani [3], 11.5 µM. The CC50 at 72 h in [4] was found to be 12.5 µM. For the same compound, the “Ratio CC50/IC50” value in series [5] came to 1; in [6], 4; in [7], 4.
For the compound `Cl.NCCCCNC(=O)COn1nnc2ccccc21`, the concentration for half-maximal inhibition (IC50) in series [1] is 9.5 µM; in the series with Leishmania donovani [2] it was above 100 µM; in the series with Leishmania donovani [3], above 100 µM. In [4], the half-maximal cytotoxic concentration (CC50) at 72 h was above 100 µM. Also, in [6], the “Ratio CC50/IC50” value turned out to be 11.
As for `Cl.NCCCNC(=O)COn1nnc2ccccc21`, the IC50 was above 100 µM in [1], 29.5 µM with Leishmania donovani [2] and above 100 µM in the series with Leishmania donovani [3]. The CC50 at 72 h in series [4] was above 100 µM. Moreover, the “Ratio CC50/IC50” value in series [7] was 3.
Regarding `N=C(N)c1ccc(OCCCCCOc2ccc(C(=N)N)cc2)cc1` [PENTAMIDINE], the IC50 in series [1] was found to be 0.0021 µM. Also, the CC50 at 72 h in [4] is above 100 µM.
With `Cl.Cl.NCCCNCCCCNC(=O)COn1nnc2ccccc21`, the results for the half-maximal inhibitory concentration (IC50) (in series [1]; in the series with Leishmania donovani [2]; in the series on Leishmania donovani [3]) were 38.7 µM, above 100 µM and above 100 µM, respectively. Also, the CC50 at 72 h in [4] is above 100 µM. Moreover, the figures for the “Ratio CC50/IC50” value in [5] and in series [6] were 9 and 3, respectively.
